According to ChEMBL document CHEMBL4414632, “Design, Synthesis, and Biological Evaluation of Novel Indoles Targeting the Influenza PB2 Cap Binding Region” (J Med Chem, 2019):
pIC50: −log10 of the molar value. Active and inactive are the calls of the source. The rule behind the calls is not given here.

What was measured:
[1] = Displacement of gamma-[6-aminohexyl]-GTP-biotin from Influenza B virus B/Brisbane/60/2008 C-terminal 6His-tagged PB2 (320 to 484 residues) expressed in Escherichia coli incubated for 1 hr by TR-FRET assay
[2] = Displacement of gamma-[6-aminohexyl]-GTP-biotin from Influenza A virus A/Victoria/3/1975 (H3N2) N-terminal 6His-tagged PB2 (320 to 484 residues) expressed in Escherichia coli incubated for 1 hr by TR-FRET assay
Influenza A virus [3] = assay: Antiviral activity against Influenza A virus (A/Taiwan/1/1986(H1N1)) infected in MDCK cells assessed as reduction in virus-induced cytopathic effect by measuring ATP level incubated for 24 hrs by ATPlite luminescence assay; format: functional, organism-based
Influenza A virus [4] = assay: Antiviral activity against Influenza A virus A/[…]/3/1975 (H3N2) infected in MDCK cells assessed as reduction in virus-induced cytopathic effect by measuring ATP level incubated for 24 hrs by ATPlite luminescence assay; format: functional, organism-based
[5] = Therapeutic index, ratio of CC50 for dog MDCK cells to IC50 for Influenza A virus (A/Taiwan/1/1986(H1N1)); format: toxicity; settings: read-out: Ratio CC50/IC50
[6] = Therapeutic index, ratio of CC50 for dog MDCK cells to IC50 for Influenza A virus A/[…]/3/1975 (H3N2); format: toxicity; settings: read-out: Ratio CC50/IC50
[7] = Therapeutic index, ratio of CC50 for human A549 cells to IC50 for Influenza A virus (A/Puerto Rico/8/34(H1N1)); format: toxicity; settings: read-out: Ratio CC50/IC50
Influenza A virus [8] = assay: Antiviral activity against Influenza A virus (A/Puerto Rico/8/34(H1N1)) infected in human A549 cells assessed as reduction in virus neuraminidase level incubated for 24 hrs by fluorescence based assay; format: functional, organism-based; settings: A/Puerto Rico/8/1934(H1N1), A549, 24 h
In short: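 A549 cells, 6,000/well, seeded onto compound (nine four-fold dilutions) in Ham's F12 with 2% FBS, 1% Hepes, gentamycin, 24 h at 37°C, 5% CO2; then infected with A/Puerto Rico/8/34 at MOI 1 for further 24 h.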

[9] = biological target: Glycogen synthase kinase-3 beta (Homo sapiens) (UniProt P49841); assay: Inhibition of GSK3beta (unknown origin) at 1 uM
Influenza A virus [10] = assay: In vivo antiviral activity against Influenza A virus (A/Puerto Rico/8/34(H1N1)) infected in BALB/c mouse assessed as survival rate at 30 mg/kg, po administered bid for 10 days after 48 hrs post infection and observed for 21 days relative to control; format: functional, A/Puerto Rico/8/1934(H1N1)
Influenza A virus [11] = assay: In vivo antiviral activity against Influenza A virus (A/Puerto Rico/8/34(H1N1)) infected in BALB/c mouse assessed as survival rate at 10 mg/kg, po administered bid for 10 days after 48 hrs post infection and observed for 21 days relative to control; format: functional, A/Puerto Rico/8/1934(H1N1)

Glycogen synthase kinase-3 beta (Homo sapiens), sequence (P49841 whole entry, looked up): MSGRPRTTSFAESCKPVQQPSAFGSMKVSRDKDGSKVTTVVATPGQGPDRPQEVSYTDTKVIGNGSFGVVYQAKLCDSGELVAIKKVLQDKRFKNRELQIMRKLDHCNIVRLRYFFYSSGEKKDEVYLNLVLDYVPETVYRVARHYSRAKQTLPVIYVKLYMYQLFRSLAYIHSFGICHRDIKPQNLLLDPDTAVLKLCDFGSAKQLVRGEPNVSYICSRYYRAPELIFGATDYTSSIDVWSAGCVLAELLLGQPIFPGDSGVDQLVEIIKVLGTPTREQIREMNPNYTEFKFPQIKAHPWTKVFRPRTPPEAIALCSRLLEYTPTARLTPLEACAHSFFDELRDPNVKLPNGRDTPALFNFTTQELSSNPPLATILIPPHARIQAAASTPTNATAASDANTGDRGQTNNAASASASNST

SMILES	pIC50 [1]	pIC50 [2]	pIC50 (Influenza A virus [3])	pIC50 (Influenza A virus [4])	selectivity ratio [5]	selectivity ratio [6]	selectivity ratio [7]	pIC50 (Influenza A virus [8])	inhibition [9]	Activity (Influenza A virus [10]) [%]	Activity (Influenza A virus [11]) [%]
N#Cc1cc(F)c2[nH]cc(-c3ncc(F)c(N[C@H]4C5CCC(CC5)[C@@H]4C(=O)O)n3)c2c1	4.89	7.10	7.96	7.72	97	59	> 612	7.37	–	–	–
NC(=O)c1nc(F)cnc1O	–	–	4.77	4.45	> 6	> 3	–	–	–	–	–
Cc1cc(F)c2[nH]cc(-c3ncc(F)c(N[C@H]4C5CCC(CC5)[C@@H]4C(=O)O)n3)c2c1	4.59	6.92	8.40	7.96	75	25	1490	7.66	–	–	–
O=C(O)[C@H]1C2CCC(CC2)[C@@H]1Nc1nc(-c2c[nH]c3c(F)cc(F)cc23)ncc1F	< 4.30	6.92	–	–	–	–	–	7.66	inactive	75	–
CCOC(=O)C1=C[C@@H](OC(CC)CC)[C@H](NC(C)=O)[C@@H](N)C1 [OSELTAMIVIR]	–	–	–	–	–	–	> 4130	7.51	–	–	38
O=C(O)[C@H]1C2CCC(CC2)[C@@H]1Nc1nc(-c2c[nH]c3c(F)cc(Cl)cc23)ncc1F	< 4.30	6.77	7.68	7.33	83	28	> 485	7.28	–	–	–
